The values that follow come from ChEMBL document CHEMBL1143361, “Tetracyclic indole inhibitors of hepatitis C virus NS5B-polymerase” (Bioorg Med Chem Lett, 2009).

Data set [1] is described as follows: Protein binding in human plasma. In kind it is ADME, cell-free. The note with it: read-out: PPB (converted).
Data set [2] can be described thus: Inhibition of HCV NS5B Cdelta21 in presence of heterogenic template RNA. On the set-up: species or system Hepacivirus hominis. The gist of the method: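 Purified NS5B enzyme (C-terminal 21-residue deletion) assayed with heterogenic template RNA. IC50 is the mean of at least two experiments.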
In a further data set the test system is Hepatitis C virus. Description: Antiviral activity against Hepatitis C virus infected in human HUH7 cells by replicon assay. It is filed as functional, organism-based, Hepacivirus hominis. The note with it: Huh-7. The gist of the method: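 Subgenomic HCV RNA replicon in HUH-7 cells, adapted from the Bartenschlager procedure, run in 10% fetal calf serum unless otherwise stated. EC50 is the mean of at least two experiments.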

Data set [3] in a line: AUC in dog. The note with it: plasma. It is filed as ADME, organism-based, Canis lupus familiaris. The gist of the method:
(§1)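 Given as HCl or trifluoroacetate salts, intravenously (vehicle 20% DMSO/60% PEG400/20% H2O) and orally (vehicle PEG400); n = 3. AUC reported with the dose in mpk; oral bioavailability and plasma clearance are derived from these dosings.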

A short description of data set [4]: Fraction unbound in dog plasma. In kind it is ADME, cell-free, Canis lupus familiaris.
A short description of data set [5]: Oral bioavailability in rat. The note with it: in vivo. It is filed as ADME, organism-based. Summed up: as §1
Data set [6] is described as follows: Fraction unbound in rat plasma. In kind it is ADME, cell-free.
Data set [7] can be described thus: Intrinsic clearance in rat liver microsomes in presence of NADPH. It is filed as ADME, Microsome. Summed up: (§2)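 Incubated with liver microsomes (rat, dog, rhesus or human) in the presence of NADPH. Intrinsic clearance is expressed in ml/min/kg.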
Data set [8] is described as follows: Intrinsic clearance in dog liver microsomes in presence of NADPH. In kind it is ADME, Canis lupus familiaris, Microsome. The gist of the method:
as §2
In general terms: Liver microsomes are a subcellular fraction often used to study metabolism.

Data set [9] can be described thus: Ratio of drug level from liver to plasma in po dosed rat after 6 hrs. It is filed as ADME, organism-based. The gist of the method:
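Rats dosed orally; compound concentrations in liver and plasma measured 6 h after administration and expressed as a liver/plasma ratio.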

The nature of data set [10]: Intrinsic clearance in rhesus monkey liver microsomes in presence of NADPH. It is filed as ADME, Macaca mulatta, Microsome. The gist of the method:
as §2

Data set [11] in a line: Fraction unbound in human plasma. It is filed as ADME, cell-free.
Data set [12] can be described thus: Oral bioavailability in dog. In kind it is ADME, organism-based, Canis lupus familiaris. The note with it: in vivo. The gist of the method: as §1
Data set [13] in a line: AUC in rat. It is filed as ADME, organism-based. The note with it: plasma. Summed up: as §1
Data set [14] in a line: Plasma clearance in dog. It is filed as ADME, organism-based, Canis lupus familiaris. Summed up: as §1
The nature of data set [15]: Plasma clearance in rat. It is filed as ADME, organism-based. The gist of the method:
as §1

The nature of data set [16]: Intrinsic clearance in human liver microsomes in presence of NADPH. It is filed as ADME, Microsome. The gist of the method:
as §2

A short description of data set [17]: Plasma clearance in rhesus monkey. In kind it is ADME, organism-based, Macaca mulatta. Summed up: as §1
The subject of a further data set is Canis familiaris. Put plainly: Cardiotoxicity in anesthetized dogs assessed as prolongation of QT interval up to 10 mg/kg. The note with it: dog, in vivo. It is filed as toxicity, organism-based, Canis lupus familiaris. Also on record: dose 10 mg/kg.
The nature of data set [18]: Metabolic stability in po dosed rat assessed as biliary excretion. In kind it is ADME, organism-based. The note with it: bile, read-out: Stability.
The target in data set [19] is T1, Nuclear receptor subfamily 1 group I member 2 (Homo sapiens, UniProt O75469).
T1 sequence (O75469 whole entry): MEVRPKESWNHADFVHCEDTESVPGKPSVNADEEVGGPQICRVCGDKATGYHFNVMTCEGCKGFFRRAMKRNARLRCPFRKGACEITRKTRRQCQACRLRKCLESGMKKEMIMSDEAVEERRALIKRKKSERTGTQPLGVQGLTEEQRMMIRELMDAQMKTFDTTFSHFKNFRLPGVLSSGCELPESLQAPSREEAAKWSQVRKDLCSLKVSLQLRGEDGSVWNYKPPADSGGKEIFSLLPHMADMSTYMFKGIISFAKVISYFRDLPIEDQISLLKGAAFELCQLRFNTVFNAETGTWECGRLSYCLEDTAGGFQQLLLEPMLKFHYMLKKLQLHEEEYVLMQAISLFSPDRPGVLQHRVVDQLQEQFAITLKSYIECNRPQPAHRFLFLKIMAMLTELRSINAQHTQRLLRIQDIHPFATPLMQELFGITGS
Put plainly: Activity at human PXR at 10 uM by reporter gene assay. On the technique in general: A reporter such as luciferase makes a cellular process visible.

The nature of data set [20]: Metabolic stability in po dosed dog assessed as urinary excretion. In kind it is ADME, organism-based, Canis lupus familiaris. The note with it: urine, read-out: Stability.
Another data set concerns the target Cytochrome P450 3A4 (Homo sapiens, UniProt P08684). Put plainly: Inhibition of CYP3A4 in human liver microsomes. In kind it is ADME, Microsome.
Another data set deals with Hepatocyte. Description: Metabolic stability in human hepatocytes after 4 hrs by HPLC. It is filed as ADME, cell-based. Summed up: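 [3H]-labelled compound incubated 4 h with human hepatocytes. Analysis by HPLC with radiochromatographic detection.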
The nature of data set [21]: Oral bioavailability in rhesus monkey. It is filed as ADME, organism-based, Macaca mulatta. The note with it: in vivo. The gist of the method:
as §1

A short description of data set [22]: AUC in rhesus monkey. The note with it: plasma. In kind it is ADME, organism-based, Macaca mulatta. The gist of the method:
as §1

Data set [23] in a line: Metabolic stability in po dosed rat assessed as urinary excretion. In kind it is ADME, organism-based. The note with it: urine, read-out: Stability.
The species entered for a further data set is Homo sapiens. Put plainly: Inhibition of human DNA polymerase.

Calls of active or inactive are those of the source. The rule behind the calls is not given here.

Chain of Cytochrome P450 3A4 (P08684 whole entry): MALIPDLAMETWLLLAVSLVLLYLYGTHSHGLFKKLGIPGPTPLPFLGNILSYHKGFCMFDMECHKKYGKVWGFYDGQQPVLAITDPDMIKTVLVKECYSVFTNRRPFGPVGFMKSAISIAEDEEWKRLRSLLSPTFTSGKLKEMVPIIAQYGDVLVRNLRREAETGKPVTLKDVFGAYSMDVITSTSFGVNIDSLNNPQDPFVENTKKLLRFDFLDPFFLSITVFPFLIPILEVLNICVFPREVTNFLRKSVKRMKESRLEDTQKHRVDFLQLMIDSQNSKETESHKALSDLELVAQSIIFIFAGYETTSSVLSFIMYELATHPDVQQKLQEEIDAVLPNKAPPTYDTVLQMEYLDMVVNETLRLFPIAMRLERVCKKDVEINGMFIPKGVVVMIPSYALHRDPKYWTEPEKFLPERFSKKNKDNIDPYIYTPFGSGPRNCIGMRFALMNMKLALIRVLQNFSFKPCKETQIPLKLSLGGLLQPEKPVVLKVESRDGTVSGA

For orientation: IC50 means the concentration that gives 50% inhibition. Regarding `CN(C)C(=O)Cn1c(-c2ccccc2)c(C2CCCCC2)c2ccc(C(=O)O)cc21`, the fraction unbound in data set [1] was 0.029. The half-inhibitory concentration (IC50) in data set [2] is 430 nM.
As usually defined, the EC50 is the concentration that produces a half-maximal response. As for `CN(C)CC1Cn2c(c(C3CCCCC3)c3ccc(C(=O)O)cc32)-c2ccccc2N1C` (racemic), in the data set with Hepatitis C virus, the EC50 was 160 nM. Moreover, the IC50 in [2] stood at 43 nM.
In the data set with Hepatitis C virus, `COc1ccc2c(c1)CN(CCN(C)C)CCn1c-2c(C2CCCCC2)c2ccc(C(=O)O)cc21` displayed an EC50 of 100 nM. In [2], the IC50 came out at 35 nM.
As a reminder, the AUC is the area under the concentration-time curve, a measure of exposure. Usually bioavailability stands for the share of a dose that reaches the circulation, judged against a reference dose that is usually intravenous. By CLint scaled is commonly meant the capacity of the preparation to metabolise the compound, expressed as a volume cleared per time. One may read the Kp as tissue or fluid exposure divided by exposure in the circulation. Usually clearance stands for the rate of elimination divided by the concentration. For the molecule `CN(C)CC(=O)N1CCn2c(c(C3CCCCC3)c3ccc(C(=O)O)cc32)-c2ccc(F)cc2C1`, the AUC in data set [3] came out at 17.6 µM·h; in data set [13], 4 µM·h. Besides, the fraction unbound in data set [4], in data set [6] and in [11] was 0.02 throughout. For the same molecule, the bioavailability in [5] turned out to be 48%; in data set [12], 83%. The CLint scaled in data set [7] stood at 16 mL/min/kg; in [8] it was 8 mL/min/kg; in data set [10], 42 mL/min/kg; in data set [16], 13 mL/min/kg. Moreover, the partition ratio (Kp) at 6 h in [9] is 8. In the data set on Hepatitis C virus, this molecule came in with an EC50 of 170 nM. Besides, the clearance in data set [14] was found to be 3 mL/min/kg; in data set [15], 12 mL/min/kg. Also, the concentration for half-maximal inhibition (IC50) in data set [2] worked out at 60 nM.
`CCN(CC)C1CCN(C(=O)Cn2c(-c3ccc(Cl)cc3)c(C3CCCCC3)c3ccc(C(=O)O)cc32)CC1`: in data set [5], the bioavailability stood at 10%. Further, the concentration giving a half-maximal response (EC50) in the data set with Hepatitis C virus was 180 nM. The same molecule displayed an AUC in [13] of 0.2 µM·h. The half-inhibitory concentration (IC50) in [2] amounted to 48 nM.
`CN1Cc2ccccc2-c2c(C3CCCCC3)c3ccc(C(=O)O)cc3n2CC1=O`: the concentration giving a half-maximal response (EC50) in the data set with Hepatitis C virus was found to be 18900 nM. For the same molecule, the fraction unbound in data set [1] is 0.003. In addition, the half-maximal inhibitory concentration (IC50) in [2] worked out at 80 nM.
For `COc1ccc2c(c1)CN(C)CCn1c-2c(C2CCCCC2)c2ccc(C(=O)O)cc21`, the exposure (AUC) in data set [3] was found to be 18.7 µM·h; in data set [13] it was 2.9 µM·h. Also, the bioavailability in data set [5] amounted to 83%; in [12], 67%. Also, the intrinsic metabolic clearance (CLint scaled) in data set [7] was found to be 43 mL/min/kg; in data set [8] it was 6 mL/min/kg; in [10] it was 16 mL/min/kg; in data set [16], 7 mL/min/kg. In addition, the concentration for a half-maximal effect (EC50) in the data set with Hepatitis C virus is 290 nM. The clearance in [14] came to 2.9 mL/min/kg; in data set [15] it was 32 mL/min/kg. In [2], the IC50 came out at 55 nM.
In the data set on Hepatitis C virus, `CN(C)CCN1C(=O)Cn2c(c(C3CCCCC3)c3ccc(C(=O)O)cc32)-c2ccccc21` showed an EC50 of 410 nM. The half-maximal inhibitory concentration (IC50) in data set [2] is 130 nM.
For `CN(C)CCN1CCn2c(c(C3CCCCC3)c3ccc(C(=O)O)cc32)-c2ccccc21`, in data set [2], the half-maximal inhibitory concentration (IC50) amounted to 28 nM.
As for `CN(C)CCN1CCn2c(c(C3CCCCC3)c3ccc(C(=O)O)cc32)-c2ccccc2C1`, the AUC in data set [3] worked out at 23 µM·h; in [22] it was 2 µM·h; in data set [13], 4.2 µM·h. In addition, the clearance in data set [17] was determined as 22 mL/min/kg; in data set [14], 2.5 mL/min/kg; in [15] it was 61 mL/min/kg. The fraction unbound in data set [4] worked out at 0.03; in data set [6], 0.07; in data set [11] it was 0.03. Besides, the results for the bioavailability in [5], in [12] and in data set [21] were 31%, 74% and 57%, respectively. The Activity result in the data set with Canis familiaris is on record as “Non-toxic”; in data set [19] it was “Not Active”; on Cytochrome P450 3A4, “Not Active”. In addition, the dose excreted was 4% in [18], < 1% in data set [20] and 1% in data set [23]. For the same molecule, the intrinsic clearance (CLint scaled) in data set [7] was determined as 100 mL/min/kg; in data set [8], 26 mL/min/kg; in data set [10] it was 51 mL/min/kg; in data set [16] it was 5 mL/min/kg. In addition, in data set [9], the Kp at 6 h came to 16. Besides, the Stability result in the data set on Hepatocyte was “Stable”. Further, the IC50 in data set [2] was 27 nM. Besides, in the data set listed under Homo sapiens, the result was inactive.
As for `CN(C)CC1Cn2c(c(C3CCCCC3)c3ccc(C(=O)O)cc32)-c2ccccc2CN1C` (racemic), in the data set with Hepatitis C virus, the EC50 came to 140 nM. In data set [2], the IC50 came to 35 nM.
Molecule `CN1CCn2c(c(C3CCCCC3)c3ccc(C(=O)O)cc32)-c2ccccc2C1` gave an EC50 in the data set on Hepatitis C virus of 890 nM. The IC50 in data set [2] stood at 170 nM.
The like results for `CN(C)CCN1Cc2ccccc2-c2c(C3CCCCC3)c3ccc(C(=O)O)cc3n2CCC1=O` were, in that order, 1440 nM and 860 nM.
With `CN(C)CCN1Cc2ccccc2-c2c(C3CCCCC3)c3ccc(C(=O)O)cc3n2CC1=O`, the concentration for a half-maximal effect (EC50) with Hepatitis C virus turned out to be 260 nM. The IC50 in data set [2] stood at 110 nM.
`CN(C)CC(=O)N1CCn2c(c(C3CCCCC3)c3ccc(C(=O)O)cc32)-c2ccccc2C1` came in with an EC50 in the data set with Hepatitis C virus of 220 nM. Further, the 50% inhibitory concentration (IC50) in [2] came out at 130 nM.
Take `COc1ccc2c(c1)N(CCN(C)C)CCCn1c-2c(C2CCCCC2)c2ccc(C(=O)O)cc21`: a half-maximal response with Hepatitis C virus (EC50) required 540 nM. The half-inhibitory concentration (IC50) in data set [2] stood at 77 nM.
In the same order, the values of `CN(C)CC1CN(C)c2ccccc2-c2c(C3CCCCC3)c3ccc(C(=O)O)cc3n21` (racemic) are 13500 nM and 1920 nM.
